In ChEMBL document CHEMBL1240524, “A focused library of protein tyrosine phosphatase inhibitors” (J Med Chem, 2010):

Tests used:
[1] = target: Secreted effector protein (Yersinia pestis, UniProt O68720); test: Inhibition of Yersinia pestis YOpH
Outline: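 Phosphatase activity was read at 25 °C with p-NPP at its Km (1.7 mM). The buffer was 50 mM 3,3-dimethylglutarate pH 7.0 with 50 mM NaCl, 1 mM EDTA and 10% DMSO. Initial rates came from hydrolysis at 420 nm, 30 to 150 s after mixing. Percent inhibition was measured and IC50 values were calculated from it.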

[2] = target: T1, Tyrosine-protein phosphatase non-receptor type 1 (Homo sapiens, UniProt P18031); test: Inhibition of PTP1B
T1 sequence (P18031 whole entry): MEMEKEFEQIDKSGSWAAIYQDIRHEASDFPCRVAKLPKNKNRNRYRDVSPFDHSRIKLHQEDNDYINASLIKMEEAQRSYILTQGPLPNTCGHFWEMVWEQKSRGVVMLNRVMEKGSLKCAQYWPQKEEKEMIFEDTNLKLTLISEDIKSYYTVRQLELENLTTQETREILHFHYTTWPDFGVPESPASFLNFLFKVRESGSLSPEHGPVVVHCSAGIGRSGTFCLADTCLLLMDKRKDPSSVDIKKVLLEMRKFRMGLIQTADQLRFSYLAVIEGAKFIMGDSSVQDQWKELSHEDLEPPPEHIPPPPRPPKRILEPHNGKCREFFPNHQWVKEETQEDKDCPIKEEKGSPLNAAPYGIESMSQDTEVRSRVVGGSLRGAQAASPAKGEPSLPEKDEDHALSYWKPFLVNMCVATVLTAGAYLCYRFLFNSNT
Outline: (§1)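 Medium: 10% DMSO, 1 mM EDTA, 50 mM NaCl, 50 mM 3,3-dimethylglutarate, pH 7.0. Initial rates taken as absorbance at 420 nm from 30 to 150 s after mixing. IC50 derived from percent inhibition.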

[3] = target: T2, Tyrosine-protein phosphatase non-receptor type 2 (Homo sapiens, UniProt P17706); test: Inhibition of TCPTP; outline: as §1
T2 sequence (P17706 whole entry): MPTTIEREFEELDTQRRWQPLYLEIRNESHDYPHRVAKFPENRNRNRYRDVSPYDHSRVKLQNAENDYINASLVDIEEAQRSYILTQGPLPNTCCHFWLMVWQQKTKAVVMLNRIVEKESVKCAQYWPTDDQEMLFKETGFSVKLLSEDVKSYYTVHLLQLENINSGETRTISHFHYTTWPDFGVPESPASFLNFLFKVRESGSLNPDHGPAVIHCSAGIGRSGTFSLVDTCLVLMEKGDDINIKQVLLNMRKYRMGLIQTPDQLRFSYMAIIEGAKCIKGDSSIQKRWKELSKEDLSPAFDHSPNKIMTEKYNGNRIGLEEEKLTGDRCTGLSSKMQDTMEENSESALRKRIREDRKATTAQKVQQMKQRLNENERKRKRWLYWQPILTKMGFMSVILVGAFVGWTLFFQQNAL

[4] = target: T3, Tyrosine-protein phosphatase non-receptor type 7 (Homo sapiens, UniProt P35236); test: Inhibition of HePTP
T3 sequence (P35236 whole entry): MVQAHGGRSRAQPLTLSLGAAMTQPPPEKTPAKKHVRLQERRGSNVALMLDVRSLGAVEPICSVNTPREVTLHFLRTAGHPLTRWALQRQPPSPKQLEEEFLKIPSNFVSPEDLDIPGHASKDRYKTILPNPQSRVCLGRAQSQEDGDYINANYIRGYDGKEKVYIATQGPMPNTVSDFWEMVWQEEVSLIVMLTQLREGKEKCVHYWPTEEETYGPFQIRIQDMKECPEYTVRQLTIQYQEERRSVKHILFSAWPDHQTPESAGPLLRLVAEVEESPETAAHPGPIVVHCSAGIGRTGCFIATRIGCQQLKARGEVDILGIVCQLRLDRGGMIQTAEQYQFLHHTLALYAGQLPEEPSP
Outline: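 HePTP assayed with 4-methylumbelliferyl phosphate at 174 μM (its measured Km) at 25 °C in 10% DMSO, 1 mM EDTA, 50 mM NaCl, 50 mM 3,3-dimethylglutarate, pH 7.0. Initial rates read as fluorescence (ex 340, em 460 nm) from 0 to 150 s after mixing. IC50 derived from percent inhibition.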

[5] = Selectivity ratio of IC50 for TCPTP to IC50 for PTP1B

Secreted effector protein, sequence (O68720 whole entry): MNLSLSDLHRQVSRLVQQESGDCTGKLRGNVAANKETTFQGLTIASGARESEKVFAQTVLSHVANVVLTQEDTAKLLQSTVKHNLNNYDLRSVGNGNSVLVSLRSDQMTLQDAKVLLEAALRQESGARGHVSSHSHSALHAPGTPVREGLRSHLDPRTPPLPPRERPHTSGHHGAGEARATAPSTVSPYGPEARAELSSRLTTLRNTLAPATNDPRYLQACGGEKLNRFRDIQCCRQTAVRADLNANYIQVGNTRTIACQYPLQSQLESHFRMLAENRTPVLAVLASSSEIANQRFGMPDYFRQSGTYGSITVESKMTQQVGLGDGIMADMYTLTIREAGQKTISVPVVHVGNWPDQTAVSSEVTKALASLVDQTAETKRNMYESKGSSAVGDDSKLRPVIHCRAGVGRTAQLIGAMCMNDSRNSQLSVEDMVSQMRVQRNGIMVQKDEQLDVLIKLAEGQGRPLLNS

Structure (SMILES) | IC50 [1] | IC50 [2] | IC50 [3] | IC50 [4] | Ratio IC50 [5]
O=C(O)C(=O)c1ccc(OCc2ccc(COc3ccc(C(=O)C(=O)O)cc3)c(C(=O)Nc3ccc(Oc4ccc(SC(F)(F)F)cc4)cc3)c2)cc1 | 50 nM | 1600 nM | 4000 nM | 53000 nM | –
CC(C)c1ccc(Oc2ccc(NC(=O)c3cc(COc4ccc(C(=O)C(=O)O)cc4)ccc3COc3ccc(C(=O)C(=O)O)cc3)cc2)cc1 | 800 nM | – | – | – | –
CCCCc1ccc(Oc2ccc(NC(=O)c3cc(COc4ccc(C(=O)C(=O)O)cc4)ccc3COc3ccc(C(=O)C(=O)O)cc3)cc2)cc1 | 200 nM | – | – | – | –
O=C(O)C(=O)c1ccc(OCc2ccc(COc3ccc(C(=O)C(=O)O)cc3)c(C(=O)Nc3ccc(Oc4ccc(Cl)c(Cl)c4)cc3)c2)cc1 | 210 nM | – | – | – | –
N#Cc1ccc(Oc2ccc(NC(=O)c3cc(COc4ccc(C(=O)C(=O)O)cc4)ccc3COc3ccc(C(=O)C(=O)O)cc3)cc2)cc1 | 1300 nM | – | – | – | –
O=C(O)C(=O)c1ccc(OCc2ccc(COc3ccc(C(=O)C(=O)O)cc3)c(C(=O)Nc3ccc(Oc4ccc(F)cc4)cc3)c2)cc1 | 110 nM | – | – | – | –
Cc1ccccc1Oc1ccc(NC(=O)c2cc(COc3ccc(C(=O)C(=O)O)cc3)ccc2COc2ccc(C(=O)C(=O)O)cc2)cc1 | 230 nM | – | – | – | –
O=C(O)C(=O)c1ccc(OCc2ccc(COc3ccc(C(=O)C(=O)O)cc3)c(C(=O)Nc3ccc(Oc4ccc(F)cc4F)cc3)c2)cc1 | 910 nM | – | – | – | –
O=C(O)C(=O)c1ccc(OCc2ccc(COc3ccc(C(=O)C(=O)O)cc3)c(C(=O)Nc3ccc(Oc4ccc(-c5ccccc5)cc4)cc3)c2)cc1 | 30 nM | 220 nM | 6500 nM | 21000 nM | –
COc1ccc(Oc2ccc(NC(=O)c3cc(COc4ccc(C(=O)C(=O)O)cc4)ccc3COc3ccc(C(=O)C(=O)O)cc3)cc2)cc1 | 1100 nM | – | – | – | –
O=C(O)C(=O)c1ccc(OCc2ccc(COc3ccc(C(=O)C(=O)O)cc3)c(C(=O)Nc3ccc(Oc4ccccc4)cc3)c2)cc1 | 240 nM | – | – | – | < 2
Cc1ccc(Oc2ccc(NC(=O)c3cc(COc4ccc(C(=O)C(=O)O)cc4)ccc3COc3ccc(C(=O)C(=O)O)cc3)cc2)cc1 | 190 nM | – | – | – | –
O=C(O)C(=O)c1ccc(OCc2ccc(COc3ccc(C(=O)C(=O)O)cc3)c(C(=O)Nc3ccc(Oc4cccc(F)c4)cc3)c2)cc1 | 220 nM | – | – | – | –
O=C(O)C(=O)c1ccc(OCc2ccc(COc3ccc(C(=O)C(=O)O)cc3)c(C(=O)Nc3cccc(OCc4ccccc4)c3)c2)cc1 | 100 nM | – | – | – | –
CCc1ccc(Oc2ccc(NC(=O)c3cc(COc4ccc(C(=O)C(=O)O)cc4)ccc3COc3ccc(C(=O)C(=O)O)cc3)cc2)cc1 | 70 nM | 490 nM | 3500 nM | 52000 nM | –
CSc1ccc(Oc2ccc(NC(=O)c3cc(COc4ccc(C(=O)C(=O)O)cc4)ccc3COc3ccc(C(=O)C(=O)O)cc3)cc2)cc1 | 110 nM | – | – | – | –
CCCCCCc1ccc(Oc2ccc(NC(=O)c3cc(COc4ccc(C(=O)C(=O)O)cc4)ccc3COc3ccc(C(=O)C(=O)O)cc3)cc2)cc1 | 90 nM | 1200 nM | 2300 nM | 28000 nM | –
